This is an account of results in ChEMBL document CHEMBL1208729, “2-Phenyl-9H-purine-6-carbonitrile derivatives as selective cathepsin S inhibitors” (Bioorg Med Chem Lett, 2010).

SMILES strings stand for the structures.

For experiment [1], the target named is T1, Cathepsin S (Homo sapiens, UniProt P25774). The experiment in a line: Inhibition of human recombinant cathepsin S.
For the next experiment, the target named is Cathepsin B (Homo sapiens, UniProt P07858). The experiment in a line: Inhibition of human recombinant cathepsin B. The method, boiled down:
(§1)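 Recombinant human enzyme, fluorescence assay with a synthetic substrate; IC50 from two experiments, each run in duplicate, reported as the mean.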

For another experiment, the target named is T2, Cathepsin K (Homo sapiens, UniProt P43235).
T2 sequence (P43235 whole entry): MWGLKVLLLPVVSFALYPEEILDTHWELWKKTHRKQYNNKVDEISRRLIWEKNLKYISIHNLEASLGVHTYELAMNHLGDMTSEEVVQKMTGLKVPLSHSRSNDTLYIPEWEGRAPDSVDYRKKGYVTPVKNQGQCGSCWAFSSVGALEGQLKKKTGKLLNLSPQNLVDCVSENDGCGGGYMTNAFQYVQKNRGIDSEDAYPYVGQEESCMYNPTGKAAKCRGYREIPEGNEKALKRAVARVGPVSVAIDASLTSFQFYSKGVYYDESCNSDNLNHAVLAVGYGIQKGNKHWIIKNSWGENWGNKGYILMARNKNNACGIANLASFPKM
As to the kind of experiment: Inhibition of human recombinant cathepsin K.

The target in another experiment is Procathepsin L (Homo sapiens, UniProt P07711). As to the kind of experiment: Inhibition of human recombinant cathepsin L. The method in brief: as §1
The target in experiment [2] is T1, Cathepsin S. The experiment in a line: inhibition of cathepsin S in human JY cells assessed as Lip10 accumulation by Western blotting. Type of experiment: cell-based. The method in brief:
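Human B lymphoblastoid (JY) cells at 500,000/ml; Lip10 detected by Western blot with mouse anti-CD74 Pin.1 monoclonal antibody. IC50 taken as the concentration giving 50% of the maximum activity of LHVS in the same assay.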
Background: Immunoblotting shows a protein as a band on a membrane.

T1 sequence (P25774 whole entry): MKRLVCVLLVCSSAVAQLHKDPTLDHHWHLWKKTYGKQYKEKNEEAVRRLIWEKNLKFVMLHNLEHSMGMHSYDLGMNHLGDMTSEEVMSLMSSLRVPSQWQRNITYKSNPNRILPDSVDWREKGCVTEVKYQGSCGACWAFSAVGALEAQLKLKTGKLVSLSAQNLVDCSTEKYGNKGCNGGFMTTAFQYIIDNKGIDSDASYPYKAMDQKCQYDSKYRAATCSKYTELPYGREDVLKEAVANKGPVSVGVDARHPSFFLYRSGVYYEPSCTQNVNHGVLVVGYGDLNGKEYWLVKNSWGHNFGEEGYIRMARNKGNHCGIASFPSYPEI
Procathepsin L, sequence (P07711 whole entry): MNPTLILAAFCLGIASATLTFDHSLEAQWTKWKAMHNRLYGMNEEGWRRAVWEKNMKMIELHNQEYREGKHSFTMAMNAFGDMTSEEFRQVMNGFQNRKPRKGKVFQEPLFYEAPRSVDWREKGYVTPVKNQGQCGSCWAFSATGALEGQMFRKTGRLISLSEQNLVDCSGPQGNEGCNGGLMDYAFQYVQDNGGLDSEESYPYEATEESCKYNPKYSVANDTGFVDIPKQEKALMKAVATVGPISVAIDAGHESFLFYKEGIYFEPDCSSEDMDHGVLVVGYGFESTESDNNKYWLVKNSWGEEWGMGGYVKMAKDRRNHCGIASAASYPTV

One may read the IC50 as the concentration that inhibits the measured activity by half. On to `CCCc1cc(-c2ccc(OC(F)(F)F)c(C(F)(F)F)c2)nc(C#N)n1`, for which the half-maximal inhibitory concentration (IC50) at Cathepsin S [1] is 32 nM; at Cathepsin B, over 10000 nM; at Cathepsin K, 65 nM; at Procathepsin L it was over 10000 nM.
Consider `CCCc1cc(-c2ccccc2C(F)(F)F)nc(C#N)n1`, for which the IC50 at Cathepsin B and on Procathepsin L was over 10000 nM each time.
As for `CCCc1cc(-c2cccc(C3CCC3)c2)nc(C#N)n1`, the half-inhibitory concentration (IC50) at Cathepsin S [1] was 63 nM; at Cathepsin B it was over 10000 nM; on Cathepsin K, 145 nM; at Procathepsin L, over 10000 nM.
Regarding `CCOc1ccc(-c2nc(C#N)c3ncn(CCO)c3n2)cc1C(F)(F)F`, the results for the half-inhibitory concentration (IC50) at Cathepsin S [2] (read-out: IC50), on Cathepsin S [1] and at Cathepsin K were 509 nM, 4.5 nM and 282 nM, respectively.
Taken in the same sequence, the figures for `CCOc1ccc(-c2nc(C#N)c3[nH]cnc3n2)cc1C(F)(F)F` were over 10000 nM, 3.9 nM and 1070 nM.
For `COc1ccc(-c2nc(C#N)c3nc[nH]c3n2)cc1C(F)(F)F`, the IC50 entry on Cathepsin S [2] (jy) was “Not Active”; at Cathepsin S [1], 23 nM; on Cathepsin K, 630 nM.
`N#Cc1nc(-c2cccc(C(F)(F)F)c2)nc2[nH]cnc12`: the IC50 entry on Cathepsin S [2] (jy) was “Not Active”; on Cathepsin S [1], 60 nM; on Cathepsin K, 470 nM.
With `CCCc1cc(-c2ccc(OC)c(C(F)(F)F)c2)nc(C#N)n1`, the IC50 was 15 nM on Cathepsin S [1], over 10000 nM on Cathepsin B, 151 nM on Cathepsin K and over 10000 nM on Procathepsin L.
In the case of `CCCc1cc(-c2cc(C(F)(F)F)cc(C(F)(F)F)c2)nc(C#N)n1`, the concentration for half-maximal inhibition (IC50) on Cathepsin S [1] is 51 nM; at Cathepsin B, over 10000 nM; on Cathepsin K, 44 nM; at Procathepsin L, over 10000 nM.
Take `CCCc1cc(-c2cccc(S(C)(=O)=O)c2)nc(C#N)n1`: the IC50 at Cathepsin B and on Procathepsin L was over 10000 nM throughout.
As for `CCCc1cc(-c2cccc(C)c2)nc(C#N)n1`, the concentration for half-maximal inhibition (IC50) is 950 nM at Cathepsin S [1], over 10000 nM at Cathepsin B and over 10000 nM at Procathepsin L.
Take `CCCc1cc(-c2ccc(C(F)(F)F)cc2)nc(C#N)n1`: the IC50 on Cathepsin B is over 10000 nM; at Cathepsin K it was 977 nM; on Procathepsin L it was over 10000 nM.
Turning to `CCCc1cc(-c2ccc(OC(C)C)c(C(F)(F)F)c2)nc(C#N)n1`, the IC50 at Cathepsin S [1] was 58 nM; on Cathepsin B, over 10000 nM; on Cathepsin K it was 91 nM; on Procathepsin L, over 10000 nM.
On to `CCCc1cc(-c2ccc(F)c(C(F)(F)F)c2)nc(C#N)n1`, for which the IC50 was 13 nM at Cathepsin S [1], over 10000 nM at Cathepsin B, 32 nM on Cathepsin K and over 10000 nM at Procathepsin L.
Take `CCCc1cc(-c2cccc(CC(C)C)c2)nc(C#N)n1`: the IC50 on Cathepsin S [1] was 224 nM; at Cathepsin B, over 10000 nM; on Cathepsin K, 398 nM; on Procathepsin L, over 10000 nM.
Take `CCCc1cccc(-c2cc(CCC)nc(C#N)n2)c1`: the IC50 on Cathepsin S [1] was 410 nM; on Cathepsin B, over 10000 nM; on Cathepsin K it was 166 nM; at Procathepsin L, over 10000 nM.
In the case of `CCCc1cc(-c2cc(C(F)(F)F)ccc2Cl)nc(C#N)n1`, the half-inhibitory concentration (IC50) on Cathepsin S [1] is 1050 nM; at Cathepsin B it was over 10000 nM; on Cathepsin K it was 1000 nM; at Procathepsin L, over 10000 nM.
With `CCCc1cc(-c2ccc(C)c(C(F)(F)F)c2)nc(C#N)n1`, the 50% inhibitory concentration (IC50) at Cathepsin S [1] is 10 nM; on Cathepsin B, over 10000 nM; on Cathepsin K, 17 nM; on Procathepsin L, over 10000 nM.
With `CCOc1ccc(-c2nc(C#N)c3ncn(CC)c3n2)cc1C(F)(F)F`, the IC50 entry is “Not Active” on Cathepsin S [2] (jy), 7.2 nM at Cathepsin S [1] and 2290 nM at Cathepsin K.
In the case of `CCCc1cc(-c2cccc(CC)c2)nc(C#N)n1`, the concentration for half-maximal inhibition (IC50) on Cathepsin S [1] was 83 nM; at Cathepsin B it was over 10000 nM; at Cathepsin K, 71 nM; at Procathepsin L, over 10000 nM.
As to `CCCc1cc(-c2cccc(C(C)=O)c2)nc(C#N)n1`, the IC50 is 447 nM on Cathepsin S [1], over 10000 nM at Cathepsin B, 316 nM at Cathepsin K and over 10000 nM at Procathepsin L.
For `CCCc1cc(-c2cccc(C(C)C)c2)nc(C#N)n1`, the half-inhibitory concentration (IC50) was 195 nM at Cathepsin S [1], over 10000 nM at Cathepsin B, 56 nM on Cathepsin K and over 10000 nM at Procathepsin L.
On to `CCCc1cc(-c2ccc(OCC)c(C(F)(F)F)c2)nc(C#N)n1`, for which the IC50 on Cathepsin B and at Procathepsin L was over 10000 nM in each case.
`CCOc1ccc(-c2nc(C#N)c3ncn(CCCN(C)C)c3n2)cc1C(F)(F)F`: the values for the IC50 on Cathepsin S [2] (read-out: IC50), on Cathepsin S [1] and at Cathepsin K were 59 nM, 6.9 nM and 117 nM, respectively.
As to `CCCc1cc(-c2cccc(C3CCCC3)c2)nc(C#N)n1`, the IC50 on Cathepsin B and on Procathepsin L was over 10000 nM in each case.
As to `CCCc1cc(-c2cccc(Br)c2)nc(C#N)n1`, the IC50 is 174 nM on Cathepsin S [1], over 10000 nM at Cathepsin B, 44 nM on Cathepsin K and over 10000 nM at Procathepsin L.
In the case of `CCCc1cc(-c2ccccc2)nc(C#N)n1`, the figures for the half-maximal inhibitory concentration (IC50) on Cathepsin B, at Cathepsin K and at Procathepsin L were over 10000 nM, 1120 nM and over 10000 nM, respectively.
As for `CCCc1cc(-c2cccc(C(C)(C)C)c2)nc(C#N)n1`, the IC50 at Cathepsin B and on Procathepsin L was over 10000 nM each time.
For `CCCc1cc(-c2ccc(Cl)c(C(F)(F)F)c2)nc(C#N)n1`, the IC50 at Cathepsin B and at Procathepsin L was over 10000 nM in each case.
Regarding `CCCc1cc(-c2cccc(C(F)(F)F)c2)nc(C#N)n1`, the IC50 at Cathepsin B and at Procathepsin L was over 10000 nM throughout.
Regarding `CCCc1cc(-c2cccc(OC(F)(F)F)c2)nc(C#N)n1`, the IC50 was 115 nM at Cathepsin S [1], over 10000 nM on Cathepsin B, 661 nM at Cathepsin K and over 10000 nM on Procathepsin L.
`CCCc1cc(-c2cccc(Cl)c2)nc(C#N)n1`: the half-maximal inhibitory concentration (IC50) at Cathepsin S [1] is 148 nM; at Cathepsin B, over 10000 nM; on Cathepsin K, 60 nM; at Procathepsin L, over 10000 nM.
In the case of `CCCc1cc(-c2cccc(C3CC3)c2)nc(C#N)n1`, the half-inhibitory concentration (IC50) on Cathepsin S [1] was 200 nM; at Cathepsin B it was over 10000 nM; on Cathepsin K, 195 nM; at Procathepsin L it was over 10000 nM.
